pEC50: −log10 of the molar value. Calls of active or inactive are those of the source. No cut-off for these calls is given here.
Assays:
Format in all cases: cell-based
[1] = molecular target: T1, Peroxisome proliferator-activated receptor gamma (Homo sapiens, UniProt P37231); assay: Agonist activity at GAL4-DNA binding domain fused human PPARgamma ligand binding domain expressed in human HepG2 cells assessed as receptor transactivation incubated for 20 hrs by luciferase reporter gene assay; conditions: for pEC50: read-out: EC50
T1 sequence (P37231 whole entry): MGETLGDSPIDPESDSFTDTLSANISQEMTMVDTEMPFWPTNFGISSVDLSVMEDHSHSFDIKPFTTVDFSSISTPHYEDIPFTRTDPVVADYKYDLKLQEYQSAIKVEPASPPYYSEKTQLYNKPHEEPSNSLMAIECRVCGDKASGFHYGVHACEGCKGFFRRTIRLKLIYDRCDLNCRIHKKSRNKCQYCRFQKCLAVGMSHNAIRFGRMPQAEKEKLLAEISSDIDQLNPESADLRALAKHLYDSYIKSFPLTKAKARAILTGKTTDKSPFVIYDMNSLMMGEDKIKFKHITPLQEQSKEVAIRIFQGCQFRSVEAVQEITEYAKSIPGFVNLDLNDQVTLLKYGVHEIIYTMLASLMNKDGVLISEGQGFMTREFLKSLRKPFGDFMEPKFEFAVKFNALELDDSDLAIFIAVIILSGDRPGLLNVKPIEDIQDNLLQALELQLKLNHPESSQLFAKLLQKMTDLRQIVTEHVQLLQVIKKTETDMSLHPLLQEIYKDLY

[2] = molecular target: T2, Peroxisome proliferator-activated receptor alpha (Homo sapiens) (UniProt Q07869); assay: Agonist activity at GAL4-DNA binding domain fused human PPARalpha ligand binding domain expressed in human HepG2 cells assessed as receptor transactivation incubated for 20 hrs by luciferase reporter gene assay relative to Wy-14,643
T2 sequence (whole entry): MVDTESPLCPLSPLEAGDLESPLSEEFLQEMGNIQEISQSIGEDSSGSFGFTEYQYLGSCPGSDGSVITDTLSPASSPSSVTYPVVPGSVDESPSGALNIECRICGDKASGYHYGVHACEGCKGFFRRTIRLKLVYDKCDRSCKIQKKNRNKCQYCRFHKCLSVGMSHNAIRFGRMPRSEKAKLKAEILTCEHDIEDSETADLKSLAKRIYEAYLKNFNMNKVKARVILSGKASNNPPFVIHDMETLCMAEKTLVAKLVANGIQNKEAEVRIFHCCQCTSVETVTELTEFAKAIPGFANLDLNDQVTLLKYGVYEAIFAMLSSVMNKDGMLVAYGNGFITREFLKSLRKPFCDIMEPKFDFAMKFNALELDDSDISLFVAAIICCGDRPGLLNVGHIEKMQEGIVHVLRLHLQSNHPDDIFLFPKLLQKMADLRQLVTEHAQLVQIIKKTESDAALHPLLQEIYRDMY
Outline: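 GAL4-PPARα-LBD chimera transiently expressed in HepG2 cells; 10⁵ cells/well seeded in triplicate, calcium-phosphate transfection after 24 h with GAL4-PPARα-LBD plasmid (30 ng), pGAL5TKpGL3 reporter (100 ng) and pCMVβgal (250 ng). Efficacy expressed as percentage of maximum fold induction obtained with reference agonist Wy-14,643. Transfections repeated at least twice.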

[3] = molecular target: T3, Peroxisome proliferator-activated receptor alpha (Homo sapiens, UniProt Q07869); assay: Agonist activity at GAL4-DNA binding domain fused human PPARalpha ligand binding domain expressed in human HepG2 cells assessed as receptor transactivation incubated for 20 hrs by luciferase reporter gene assay; conditions: for pEC50: read-out: EC50; for EC50: hepg2
T3 sequence (Q07869 whole entry): T2 sequence (whole entry)
Outline: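 GAL4-PPARα-LBD chimera transiently expressed in HepG2 cells; 10⁵ cells/well seeded in triplicate, calcium-phosphate transfection after 24 h with GAL4-PPARα-LBD plasmid (30 ng), pGAL5TKpGL3 reporter (100 ng) and pCMVβgal (250 ng). Transfections repeated at least twice.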

[4] = molecular target: T4, PPAR alpha/gamma (Homo sapiens) (UniProt P37231+Q07869); assay: Agonist activity at PPARalpha/PPARgamma in human […] cells assessed as increase in FABP1 gene expression at 25 uM incubated for 1 day by quantitative PCR method relative to untreated control
Outline: (§1)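 HepaRG cells grown two weeks in William's E medium with 10% FCS, insulin, glutamine and hydrocortisone, then two weeks more with 2% DMSO. Hepatocyte-like cells detached by mild trypsinization and seeded at 2.6 × 10⁴ cells/cm². After 24 h they were starved 16 h without DMSO/FCS, then exposed 24 h to ligand. Total RNA assayed by real-time qPCR; vehicle-treated control set to 1; duplicate samples; two-way ANOVA with Bonferroni.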

[5] = molecular target: T4, PPAR alpha/gamma (Homo sapiens); assay: Agonist activity at PPARalpha/PPARgamma in human […] cells assessed as increase in CD36 gene expression at 25 uM incubated for 1 day by quantitative PCR method relative to untreated control; outline: as §1
[6] = molecular target: T4, PPAR alpha/gamma (Homo sapiens); assay: Agonist activity at PPARalpha/PPARgamma in human […] cells assessed as increase in ANGPTL4 gene expression at 25 uM incubated for 1 day by quantitative PCR method relative to untreated control; outline: as §1
[7] = molecular target: T4, PPAR alpha/gamma (Homo sapiens); assay: Agonist activity at PPARalpha/PPARgamma in human […] cells assessed as increase in FABP4 gene expression at 25 uM incubated for 1 day by quantitative PCR method relative to untreated control; outline: as §1
[8] = molecular target: T4, PPAR alpha/gamma (Homo sapiens); assay: Agonist activity at PPARalpha/PPARgamma in human […] cells assessed as increase in HMGCS2 gene expression at 25 uM incubated for 1 day by quantitative PCR method relative to untreated control; outline: as §1
[9] = molecular target: T4, PPAR alpha/gamma (Homo sapiens); assay: Agonist activity at PPARalpha/PPARgamma in human […] cells assessed as increase in CPT1A gene expression at 25 uM incubated for 1 day by quantitative PCR method relative to untreated control; outline: as §1

| pEC50 [1] | Emax [2] | pEC50 [3] | SMILES | also measured |
| --- | --- | --- | --- | --- |
| 4.55 | 98% | 5.26 | O=C(O)[C@H](Cc1ccccc1)Oc1ccc(/C=N/O)cc1 |  |
| 5.42 | 91% | 5.42 | CCCO/N=C/c1ccc(O[C@@H](Cc2ccccc2)C(=O)O)cc1 | Activity [4]: Active; Activity [5]: Active; Activity [6]: Active; fold change (FC) [7]: 50; Activity [8]: Active; fold change (FC) [9]: 2 |
|  | 100% |  | O=C(O)[C@H](Cc1ccccc1)Oc1ccc(-c2ccccc2)cc1 |  |
| 4.37 | 91% | 5.11 | O=C(O)C(Cc1ccccc1)Oc1ccc(/C=N/O)cc1 (racemic) |  |
| 4.89 | 101% | 5.11 | CO/N=C/c1ccc(OC(Cc2ccccc2)C(=O)O)cc1 (racemic) |  |
| 5.10 | 96% | 5.14 | CCCO/N=C/c1ccc(OC(Cc2ccccc2)C(=O)O)cc1 (racemic) |  |
| 5.44 | 68% | 5.41 | CCCCO/N=C/c1ccc(OC(Cc2ccccc2)C(=O)O)cc1 (racemic) |  |
|  |  |  | CCCCCCCO/N=C/c1ccc(OC(Cc2ccccc2)C(=O)O)cc1 (racemic) | EC50 [3]: Not Active |
| 5.25 | 63% | 5.38 | CC(C)O/N=C/c1ccc(OC(Cc2ccccc2)C(=O)O)cc1 (racemic) |  |
| 5.35 | 52% | 5.42 | CC(C)CO/N=C/c1ccc(OC(Cc2ccccc2)C(=O)O)cc1 (racemic) |  |
| 5.68 | 58% | 5.17 | O=C(O)C(Cc1ccccc1)Oc1ccc(/C=N/OCc2ccccc2)cc1 (racemic) |  |
| 5.74 | 48% | 5.66 | O=C(O)C(Cc1ccccc1)Oc1ccc(/C=N/OCCc2ccccc2)cc1 (racemic) |  |
| 5.90 | 24% | 5.85 | O=C(O)C(Cc1ccccc1)Oc1ccc(/C=N/OCCCc2ccccc2)cc1 (racemic) |  |
| 5.03 | 68% | 5.28 | C/C(=N\O)c1ccc(OC(Cc2ccccc2)C(=O)O)cc1 (racemic) |  |
| 4.91 | 78% | 5.92 | O=C(O)C(Cc1ccccc1)Oc1ccc(/C(=N/O)c2ccccc2)cc1 (racemic) |  |
| 6.00 | 24% | 5.68 | CCCO/N=C(\c1ccccc1)c1ccc(OC(Cc2ccccc2)C(=O)O)cc1 (racemic) |  |
| 6.17 | 59% | 6.66 | CCCO/N=C(/c1ccccc1)c1ccc(OC(Cc2ccccc2)C(=O)O)cc1 (racemic) |  |
|  |  |  | Cc1cccc(Nc2cc(Cl)nc(SCC(=O)O)n2)c1C [PIRINIXIC ACID] | EC50 ([1]; hepg2): Not Active |

| SMILES | pEC50 [1] | Emax [2] | pEC50 [3] | also measured |
| --- | --- | --- | --- | --- |
| CN(CCOc1ccc(CC2SC(=O)NC2=O)cc1)c1ccccn1 (stereo unspecified) [ROSIGLITAZONE] |  | inactive |  | EC50 [3]: Not Active |

— ChEMBL document CHEMBL3396953, “Design, synthesis and biological evaluation of a class of bioisosteric oximes of the novel dual peroxisome proliferator-activated receptor α/γ ligand LT175” (Eur J Med Chem, 2015)
